Data on one compound can be found in ChEMBL document CHEMBL5046273, “Development of a Novel, Small-Molecule Brain-Penetrant Histone Deacetylase Inhibitor That Enhances Spatial Memory Formation in Mice” (J Med Chem, 2022).

A word on the IC50: it is the midpoint of a concentration-inhibition curve. As usually defined, the Cmax is the maximum level reached in the sampled fluid or tissue. By Tmax is commonly meant the time from dosing to the highest level.

Calls of active or inactive are those of the source. The calls are words filed in the database; no cut-off is given here.

The nature of data set [1]: AUC in Swiss Webster mouse brain at 40 mg/kg, ip by LC-MS/MS analysis. The class given is ADME, organism-based. The settings on record: in vivo. More on the design: dose 40 mg/kg. An outline of the steps:
(§1)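 Single i.p. dose of 40 mg/kg in Swiss Webster mice; blood, brain and liver taken at several time points. Tissues homogenized in acetonitrile, centrifuged, spin-filtered, dried and reconstituted, with 4,5-diphenylimidazole as instrument standard. Quantified by LC–MS/MS on a C18 column with a formic acid/MeCN gradient. Mean ± SD (n = 4), fitted to a two-compartment PK model.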

Data set [2] has as its target T1, Histone deacetylase 2 (Homo sapiens, UniProt Q92769). Description: Inhibition of recombinant human full-length HDAC2 incubated for 10 mins by Glo-luminescence assay. The procedure, abridged:
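Compounds were serially diluted and incubated with enzyme for 10 min. HDAC-Glo I/II substrate/developer was then added, and luminescence read after 40 min at 23 °C. IC50 from four-parameter fits from two independent titrations, mean ± SD.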

Data set [3] is described as follows: Elimination rate in Swiss Webster mouse brain at 40 mg/kg, ip by LC-MS/MS analysis. The class given is ADME, organism-based. The procedure, abridged:
as §1

Data set [4] concerns the target T2, Histone deacetylase (Homo sapiens) (UniProt Q13547+O15379+Q9UBN7+Q92769+Q9UQL6+Q8WUI4+Q9BY41+Q96DB2+P56524+Q9UKV0+Q969S8). Description: Inhibition of HDAC in human DU-145 cells assessed as increase in histone H3 acetylation after 24 hrs by immunofluorescence microscopy. The class given is cell-based. An outline of the steps:
(§2)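 Cells were fixed in 4% PFA and permeabilized in TBS-T/BSA. Staining used anti-acetyl-H3 (Lys9/Lys14) at 1:2000, an AlexaFluor 488 secondary and DAPI. At least five random fields were imaged by fluorescence microscopy; three independent experiments.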

The nature of data set [5]: Cmax in Swiss Webster mouse blood at 40 mg/kg, ip by LC-MS/MS analysis. The settings on record: in vivo. Also noted: route intraperitoneal, dose 40 mg/kg. The class given is ADME, organism-based. The procedure, abridged: as §1
The target in a further data set is Histone deacetylase 1 (Homo sapiens, UniProt Q13547). Description: Inhibition of HDAC1 in human DU-145 cells assessed as increase in histone H3 acetylation after 24 hrs by immunofluorescence microscopy. The class given is cell-based.
Sequence of Histone deacetylase 1 (Q13547 whole entry): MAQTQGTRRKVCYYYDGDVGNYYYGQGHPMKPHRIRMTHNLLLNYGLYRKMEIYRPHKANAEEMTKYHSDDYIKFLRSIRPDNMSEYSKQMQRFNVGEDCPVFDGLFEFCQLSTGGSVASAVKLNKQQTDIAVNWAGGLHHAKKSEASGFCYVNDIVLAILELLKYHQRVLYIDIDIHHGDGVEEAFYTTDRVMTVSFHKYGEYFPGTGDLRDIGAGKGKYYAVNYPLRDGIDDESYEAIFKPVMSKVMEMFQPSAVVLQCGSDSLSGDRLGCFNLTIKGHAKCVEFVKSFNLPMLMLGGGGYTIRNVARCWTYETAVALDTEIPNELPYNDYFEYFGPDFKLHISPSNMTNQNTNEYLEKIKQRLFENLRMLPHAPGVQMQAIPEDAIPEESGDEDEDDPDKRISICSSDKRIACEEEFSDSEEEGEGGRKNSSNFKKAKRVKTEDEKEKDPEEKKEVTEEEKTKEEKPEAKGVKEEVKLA
Data set [6] can be described thus: Drug uptake in BALB/c mouse blood at 40 mg/kg, ip measured upto 60 mins by mass spectroscopy analysis. The class given is ADME, organism-based. The following applies: in vivo, 1 h. The procedure, abridged:
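BALB/c mice received 40 mg/kg i.p. Retro-orbital blood was collected under isoflurane, then liver and whole brain after CO2 euthanasia, at 10, 30 and 60 min. Acetonitrile extracts were spin-filtered with 4,5-diphenylimidazole as instrument standard and analysed by LC–MS/MS.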

The target of data set [7] is T3, Protein deacetylase HDAC6 (Homo sapiens, UniProt Q9UBN7).
T3 sequence (Q9UBN7 whole entry): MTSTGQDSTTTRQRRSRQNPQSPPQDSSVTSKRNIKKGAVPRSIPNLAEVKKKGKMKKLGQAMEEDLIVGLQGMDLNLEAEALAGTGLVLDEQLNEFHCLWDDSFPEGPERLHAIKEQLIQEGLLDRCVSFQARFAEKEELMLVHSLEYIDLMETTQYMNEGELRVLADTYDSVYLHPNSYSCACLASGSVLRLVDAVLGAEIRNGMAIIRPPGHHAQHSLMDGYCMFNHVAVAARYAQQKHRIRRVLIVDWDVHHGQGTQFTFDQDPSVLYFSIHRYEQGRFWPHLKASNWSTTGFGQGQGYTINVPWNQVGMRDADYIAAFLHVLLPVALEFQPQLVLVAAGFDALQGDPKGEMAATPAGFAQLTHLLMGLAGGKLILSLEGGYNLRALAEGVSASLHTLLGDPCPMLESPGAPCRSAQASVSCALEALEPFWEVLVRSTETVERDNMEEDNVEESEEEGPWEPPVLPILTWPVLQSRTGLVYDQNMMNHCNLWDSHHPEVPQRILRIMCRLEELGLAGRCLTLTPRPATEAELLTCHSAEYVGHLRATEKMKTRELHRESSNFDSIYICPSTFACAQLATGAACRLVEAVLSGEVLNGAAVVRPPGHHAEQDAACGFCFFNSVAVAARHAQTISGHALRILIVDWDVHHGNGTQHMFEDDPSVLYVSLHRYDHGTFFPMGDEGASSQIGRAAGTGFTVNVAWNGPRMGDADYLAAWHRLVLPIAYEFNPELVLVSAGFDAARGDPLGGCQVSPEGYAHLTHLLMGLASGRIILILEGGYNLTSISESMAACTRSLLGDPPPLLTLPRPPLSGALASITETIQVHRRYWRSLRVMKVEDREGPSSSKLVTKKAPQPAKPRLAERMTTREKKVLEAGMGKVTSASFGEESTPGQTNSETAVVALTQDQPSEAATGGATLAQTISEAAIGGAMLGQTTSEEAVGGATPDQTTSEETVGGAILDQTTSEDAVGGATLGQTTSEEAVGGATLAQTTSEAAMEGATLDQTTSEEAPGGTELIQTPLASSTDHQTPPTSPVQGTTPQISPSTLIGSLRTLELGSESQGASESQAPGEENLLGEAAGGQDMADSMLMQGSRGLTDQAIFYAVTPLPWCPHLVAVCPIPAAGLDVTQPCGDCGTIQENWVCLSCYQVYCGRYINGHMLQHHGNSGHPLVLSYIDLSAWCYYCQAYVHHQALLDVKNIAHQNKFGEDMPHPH
Description: Inhibition of HDAC6 in human DU-145 cells assessed as increase in histone H3 acetylation after 24 hrs by immunofluorescence microscopy. The class given is cell-based.

Data set [8] deals with T2, Histone deacetylase (Homo sapiens). Description: Inhibition of HDAC in human DU-145 cells assessed as increase in histone H3 acetylation at 50 to 100 uM after 24 hrs by immunofluorescence microscopy. The class given is cell-based. The following applies: dose 50-100 µM. An outline of the steps:
as §2

Data set [9] can be described thus: Tmax in Swiss Webster mouse blood at 40 mg/kg, ip by LC-MS/MS analysis. The class given is ADME, organism-based. The procedure, abridged: as §1
Data set [10] in a line: Cmax in Swiss Webster mouse brain at 40 mg/kg, ip by LC-MS/MS analysis. Also noted: route intraperitoneal, dose 40 mg/kg. The class given is ADME, organism-based. An outline of the steps: as §1
In data set [11] the target is T1, Histone deacetylase 2. Description: Inhibition of HDAC2 in human DU-145 cells assessed as increase in histone H3 acetylation after 24 hrs by immunofluorescence microscopy. The class given is cell-based.

T1 sequence (Q92769 whole entry): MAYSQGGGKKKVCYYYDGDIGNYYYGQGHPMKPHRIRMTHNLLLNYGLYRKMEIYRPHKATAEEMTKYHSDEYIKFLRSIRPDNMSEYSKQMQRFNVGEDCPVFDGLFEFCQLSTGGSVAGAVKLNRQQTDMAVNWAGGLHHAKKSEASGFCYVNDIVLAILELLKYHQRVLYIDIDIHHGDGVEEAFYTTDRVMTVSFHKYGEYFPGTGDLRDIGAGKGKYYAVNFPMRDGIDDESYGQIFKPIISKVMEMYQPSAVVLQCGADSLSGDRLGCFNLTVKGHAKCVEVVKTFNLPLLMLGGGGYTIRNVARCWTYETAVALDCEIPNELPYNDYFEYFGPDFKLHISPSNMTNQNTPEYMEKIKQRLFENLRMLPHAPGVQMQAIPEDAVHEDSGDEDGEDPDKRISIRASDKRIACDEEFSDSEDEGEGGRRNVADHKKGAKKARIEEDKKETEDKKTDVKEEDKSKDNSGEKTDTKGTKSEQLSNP

With `CC(C)(C)OC(=O)CC(O)/C=C/CCSSCC/C=C/C(O)CC(=O)OC(C)(C)C` (configuration not stated), the AUC in data set [1] was determined as 2019 ng·min/g. In addition, the IC50 came to 100 µM on Histone deacetylase 2 [2], 8.7 µM at Histone deacetylase 1, 12 µM in [7] and 10 µM on Histone deacetylase 2 [11]. The compound further had a k el in data set [3] of 0.000867 s⁻¹. Moreover, the inhibition entry in data set [4] was “Dose-Dependent Effect”. The figures for the Cmax in data set [5] and in [10] were 131.2 ng/mL and 82.5 ng/g, respectively. The Drug uptake entry in data set [6] is “Active”. In data set [8], the inhibition entry is “Active”. Further, the Tmax in [9] is 10 min.
